Results: ChEMBL document CHEMBL1165950, “Design and synthesis of new potent anticancer pyrazoles with high FLT3 kinase inhibitory selectivity” (Bioorg Med Chem, 2010)

Tests used:
Format in all cases: functional
HCT-15 [1] = experiment: Cytotoxicity against human HCT15 cells assessed as cell growth at 0.001 uM after 48 hrs by sulforhodamine B assay; settings: HCT-15, 48 h, read-out: Activity
UACC-257 = experiment: Cytotoxicity against human UACC257 cells assessed as cell growth at 10 uM after 48 hrs by sulforhodamine B assay; settings: UACC-257, 48 h, read-out: Activity
CCRF-CEM = experiment: Cytotoxicity against human CCRF-CEM cells assessed as cell growth at 0.01 uM after 48 hrs by sulforhodamine B assay; settings: read-out: Activity
How it was run: (§1)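 NCI-60 five-dose screen. Cells were grown in RPMI 1640 with 5% FBS and 2 mM L-glutamine, plated at 5000–40,000 cells/well and preincubated for 24 h. Time-zero plates were TCA-fixed. DMSO-solubilized drug was added at five concentrations (10-fold or ½-log serial dilutions) for 48 h at 37 °C, 5% CO2. Cells were TCA-fixed, stained with 0.4% SRB and read at 515 nm. Percent growth used time-zero, control and test absorbances.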

MDA-MB-468 = experiment: Cytotoxicity against human MDA-MB-468 cells assessed as cell growth at 100 nM after 48 hrs by sulforhodamine B assay; settings: MDA-MB-468, 48 h, read-out: Activity
SK-MEL-2 = experiment: Cytotoxicity against human SK-MEL-2 cells assessed as cell growth at 0.01 uM after 48 hrs by sulforhodamine B assay; settings: SK-MEL-2, 48 h, read-out: Activity
M14 = experiment: Cytotoxicity against human M14 cells assessed as cell growth at 10 uM after 48 hrs by sulforhodamine B assay; settings: M14, 48 h, read-out: Activity
OVCAR-3 = experiment: Cytotoxicity against human OVCAR-3 cells assessed as cell growth at 10 uM; settings: read-out: Activity
How it was run: (§2)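 NCI-60 screen: cells grown in RPMI 1640 with 5% FBS and 2 mM L-glutamine, plated at 5000–40,000 cells/well according to doubling time, and preincubated 24 h at 37 °C, 5% CO2. The single 10 µM dose (DMSO stock) was added, then incubated 48 h. Cells were TCA-fixed and stained with 0.4% SRB, read at 515 nm, and growth % calculated against time-zero and control plates.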

SK-MEL-5 = experiment: Cytotoxicity against human SK-MEL-5 cells assessed as cell growth at 0.001 uM after 48 hrs by sulforhodamine B assay; settings: SK-MEL-5, 48 h, read-out: Activity
EKVX [2] = experiment: Cytotoxicity against human EKVX cells assessed as cell growth at 0.001 uM after 48 hrs by sulforhodamine B assay; settings: read-out: Activity
HCT-116 [3] = experiment: Cytotoxicity against human HCT116 cells assessed as cell growth at 10 uM after 48 hrs by sulforhodamine B assay; settings: HCT-116, 48 h, read-out: Activity
UO-31 = experiment: Cytotoxicity against human UO31 cells assessed as cell growth at 1 uM after 48 hrs by sulforhodamine B assay; settings: UO-31, 48 h, read-out: Activity
786-0 = experiment: Cytotoxicity against human 786-0 cells assessed as cell growth at 100 nM after 48 hrs by sulforhodamine B assay; settings: 786-0, 48 h, read-out: Activity; how it was run: as §1
SNB-19 = experiment: Cytotoxicity against human SNB19 cells assessed as cell growth at 0.001 uM after 48 hrs by sulforhodamine B assay; settings: SNB-19, 48 h, read-out: Activity
SW-620 = experiment: Cytotoxicity against human SW620 cells assessed as cell growth at 1 uM after 48 hrs by sulforhodamine B assay; settings: SW-620, 48 h, read-out: Activity
HT-29 [4] = experiment: Cytotoxicity against human HT-29 cells assessed as cell growth at 0.01 uM after 48 hrs by sulforhodamine B assay; settings: HT-29, 48 h, read-out: Activity
SK-OV-3 = experiment: Growth inhibition of human SKOV3 cells after 48 hrs by sulforhodamine B assay; settings: SK-OV-3, 48 h; for CC50: read-out: LC50 (the source's name)
How it was run: (§3)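 NCI 60-cell screen, five-dose mode. Cells grown in RPMI 1640 with 5% FBS and 2 mM L-glutamine and plated at 5000-40,000 cells/well according to doubling time. After 24 h preincubation, a Tz plate was TCA-fixed. Five concentrations (10-fold or 1/2 log dilutions) were applied for 48 h at 37 °C. SRB staining read at 515 nm. IC50 taken from [(Ti-Tz)/(C-Tz)]×100 = 50.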

HCT-15 [5] = experiment: Growth inhibition of human HCT15 cells after 48 hrs by sulforhodamine B assay; settings: HCT-15, 48 h; for CC50: read-out: LC50 (the source's name); how it was run: as §3
OVCAR-5 [6] = experiment: Cytotoxicity against human OVCAR5 cells assessed as cell growth at 100 nM after 48 hrs by sulforhodamine B assay; settings: OVCAR-5, 48 h, read-out: Activity
NCI-H460 = experiment: Cytotoxicity against human NCI-H460 cells assessed as cell growth at 0.001 uM after 48 hrs by sulforhodamine B assay; settings: NCI-H460, 48 h, read-out: Activity
HOP-62 = experiment: Cytotoxicity against human HOP62 cells assessed as cell growth at 0.01 uM after 48 hrs by sulforhodamine B assay; settings: HOP-62, 48 h, read-out: Activity
EKVX [7] = experiment: Cytotoxicity against human EKVX cells assessed as cell growth at 10 uM; settings: read-out: Activity
How it was run: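 Single-dose NCI-60 screen at 10 µM. Cells were grown in RPMI 1640 with 5% FBS and 2 mM L-glutamine, then treated for 48 h at 37 °C. Protein was measured by SRB staining with absorbance at 515 nm. Percentage growth was recorded, and inhibition percentage was calculated as 100 minus growth percentage.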

HOP-92 [8] = experiment: Cytotoxicity against human HOP92 cells assessed as cell growth at 10 uM after 48 hrs by sulforhodamine B assay; settings: HOP-92, 48 h, read-out: Activity
SN12C = experiment: Cytotoxicity against human SN12C cells assessed as cell growth at 10 uM; settings: read-out: Activity; how it was run: as §2
UACC-62 = experiment: Cytotoxicity against human UACC62 cells assessed as cell growth at 10 uM; settings: read-out: Activity; how it was run: as §2
HCT-116 [9] = experiment: Cytotoxicity against human HCT116 cells assessed as cell growth at 1 uM after 48 hrs by sulforhodamine B assay; settings: HCT-116, 48 h, read-out: Activity
HOP-92 [10] = experiment: Cytotoxicity against human HOP92 cells assessed as cell growth at 1 uM after 48 hrs by sulforhodamine B assay; settings: HOP-92, 48 h, read-out: Activity
PC-3 = experiment: Cytotoxicity against human PC3 cells assessed as cell growth at 1 uM after 48 hrs by sulforhodamine B assay; settings: PC-3, 48 h, read-out: Activity
OVCAR-5 [11] = experiment: Cytotoxicity against human OVCAR5 cells assessed as cell growth at 10 uM; settings: read-out: Activity; how it was run: as §2
HT-29 [12] = experiment: Cytotoxicity against human HT-29 cells assessed as cell growth at 100 nM after 48 hrs by sulforhodamine B assay; settings: HT-29, 48 h, read-out: Activity
TK-10 = experiment: Cytotoxicity against human TK10 cells assessed as cell growth at 10 uM after 48 hrs by sulforhodamine B assay; settings: TK-10, 48 h, read-out: Activity
MOLT-4 = experiment: Cytotoxicity against human MOLT4 cells assessed as cell growth at 10 uM after 48 hrs by sulforhodamine B assay; settings: MOLT-4, 48 h, read-out: Activity

| SMILES | growth at 0.001 µM (HCT-15 [1]) [%] | growth at 10 µM (UACC-257) [%] | growth at 0.01 µM (CCRF-CEM) [%] | growth at 0.1 µM (MDA-MB-468) [%] | growth at 0.01 µM (SK-MEL-2) [%] | growth at 10 µM (M14) [%] | growth at 10 µM (OVCAR-3) [%] | growth at 0.001 µM (SK-MEL-5) [%] | growth at 0.001 µM (EKVX [2]) [%] | growth at 10 µM (HCT-116 [3]) [%] | growth at 1 µM (UO-31) [%] | growth at 0.1 µM (786-0) [%] | growth at 0.001 µM (SNB-19) [%] | growth at 1 µM (SW-620) [%] | growth at 0.01 µM (HT-29 [4]) [%] | GI50 (SK-OV-3) [µM] | TGI (SK-OV-3) [µM] | CC50 (SK-OV-3) [µM] | GI50 (HCT-15 [5]) [µM] | TGI (HCT-15 [5]) [µM] | other results |
| --- | --- | --- | --- | --- | --- | --- | --- | --- | --- | --- | --- | --- | --- | --- | --- | --- | --- | --- | --- | --- | --- |
| COc1cc(C)cc(-c2nn(CC#N)cc2-c2ccnc(-c3ccc(N(C)C)cc3)c2)c1 | 99 | 13 | 100 | -18 | 116 | -16 | 2.79 | 99 | 91 | -44 | 18 | 22 | 102 | 19 | 105 | 0.304 | 0.882 | > 100 | 0.35 | 8.79 | CC50 (HCT-15 [5]): > 100 µM; growth at 0.1 µM (OVCAR-5 [6]): 79%; growth at 0.001 µM (NCI-H460): 103%; growth at 0.01 µM (HOP-62): 99%; growth at 10 µM (EKVX [7]): 41%; growth at 10 µM (HOP-92 [8]): -13%; growth at 10 µM (SN12C): 24.7%; growth at 10 µM (UACC-62): 19.1%; growth at 1 µM (HCT-116 [9]): -41%; growth at 1 µM (HOP-92 [10]): 9%; growth at 1 µM (PC-3): 17%; growth at 10 µM (OVCAR-5 [11]): 55.9%; growth at 0.1 µM (HT-29 [12]): 25%; growth at 10 µM (TK-10): -3%; growth at 10 µM (MOLT-4): 1% |
| COc1cc(C)cc(-c2nn(CC#N)cc2-c2ccc(-c3cccc(C(C)=O)c3)nc2)c1 | 95 | 3 | 94 | 9 | 89 | -43 | 12.5 | 95 | 99 | -53 | 21 | 92 | 101 | 4 | 93 | 3.13 | 9.1 | > 100 | 2.14 | > 100 | CC50 (HCT-15 [5]): > 100 µM; growth at 0.1 µM (OVCAR-5 [6]): 68%; growth at 0.001 µM (NCI-H460): 104%; growth at 0.01 µM (HOP-62): 83%; growth at 10 µM (EKVX [7]): 51.6%; growth at 10 µM (HOP-92 [8]): -17%; growth at 10 µM (SN12C): 40.2%; growth at 10 µM (UACC-62): 27.2%; growth at 1 µM (HCT-116 [9]): 1%; growth at 1 µM (HOP-92 [10]): -4%; growth at 1 µM (PC-3): 20%; growth at 10 µM (OVCAR-5 [11]): 91.3%; growth at 0.1 µM (HT-29 [12]): 99%; growth at 10 µM (TK-10): -29%; growth at 10 µM (MOLT-4): 14% |
| Cc1cc(O)cc(-c2nn(CC#N)cc2-c2ccnc(-c3ccc(Oc4ccccc4)cc3)c2)c1 | 94 | -93 | 93 | 88 | 99 | -94 | 96 | 93 | 103 | -97 | 19 | 91 | 101 | -52 | 104 | 1.2 | 24.4 | 49.6 | 2.14 | 5.38 | CC50 (HCT-15 [5]): 26.1 µM; growth at 0.1 µM (OVCAR-5 [6]): 82%; growth at 0.001 µM (NCI-H460): 100%; growth at 0.01 µM (HOP-62): 108%; growth at 10 µM (EKVX [7]): 44.9%; growth at 10 µM (HOP-92 [8]): -65%; growth at 10 µM (SN12C): 60.2%; growth at 10 µM (UACC-62): 68.1%; growth at 1 µM (HCT-116 [9]): -100%; growth at 1 µM (HOP-92 [10]): -67%; growth at 1 µM (PC-3): -12%; growth at 10 µM (OVCAR-5 [11]): 96.8%; growth at 0.1 µM (HT-29 [12]): 91%; growth at 10 µM (TK-10): -89%; growth at 10 µM (MOLT-4): -21% |
